Results taken from paper PMC4547841 (Bioorganic & medicinal chemistry letters, 2013).

Legend:
[1] = tested on: hsp90; test: Luciferase refolding assays; assay type: biochemical; conditions: 17-AAG 1 μM, SM145 50 μM (Figure 3); CA1 in Supplemental Figure S3
How it was run: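 Refolding of heat-denatured firefly luciferase, read as luciferase activity over time up to 2 h, in two systems: rabbit reticulocyte lysate, and a pure protein system with 1μM hsp70, 0.2μM hsp40, 0.1μM HOP and 0.5μM hsp90. Test compounds at 1μM or 50μM. n=3, mean±SEM.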

[2] = tested on: glucocorticoid receptor (GR); test: Glucocorticoid receptor; assay type: cell-based; conditions: HeLa; 17-AAG 100 nM and 1 μM; n≥3
How it was run: (§1)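 HeLa cells treated with test compounds at two concentrations each (100nM and 1μM, or 5μM and 50μM). Cell lysates analysed by western blot. Bands quantitated by densitometry, normalized to GAPDH and to DMSO control. n≥3, mean±SEM.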

[3] = tested on: heat shock response; test: Heat shock response; assay type: cell-based; conditions: HeLa; 17-AAG 100 nM and 1 μM, CA1 and SM145 5 μM and 50 μM; hsp70, hsp90, HSF1 levels
[4] = tested on: HSF1; test: HSF1 protein level in HeLa cell lysate, western blot; assay type: cell-based; conditions: 17-AAG 100 nM and 1 μM, normalized to GAPDH and DMSO control, n≥3
How it was run: as §1

[5] = tested on: HeLa cells; conditions: assay not described; HeLa treated at IC50 and ten-fold over IC50; ref [36]; cited from earlier work
[6] = tested on: FKBP52; test: FKBP52 protein level in HeLa cell lysate, western blot; assay type: cell-based; conditions: n≥3
How it was run: as §1

[7] = tested on: hsp90 and TOM70; test: TPR co-chaperone and hsp90 binding assay, TOM70
How it was run: (§2)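 Binding of each TPR co-chaperone (Unc45, CHIP, TOM70, HOP, Cyp40, FKBP52, FKBP51) to hsp90 measured with increasing test compound, 0–5μM or 0–10μM depending on compound.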

[8] = tested on: hsp70; test: hsp70 protein level in HeLa cell lysate, western blot; assay type: cell-based; conditions: normalized to GAPDH and DMSO control, n≥3
How it was run: as §1

[9] = tested on: FKBP51; test: FKBP51 protein level in HeLa cell lysate, western blot; assay type: cell-based; conditions: n≥3
How it was run: as §1

[10] = tested on: hsp90 and FKBP51; test: TPR co-chaperone and hsp90 binding assay, FKBP51
How it was run: as §2

[11] = tested on: hsp90; test: hsp90 protein level in HeLa cell lysate, western blot; assay type: cell-based; conditions: 17-AAG 100 nM and 1 μM, normalized to GAPDH and DMSO control, n≥3
How it was run: as §1

[12] = tested on: hsp90 and CHIP; test: TPR co-chaperone and hsp90 binding assay, CHIP; conditions: CA1 at 10 μM
How it was run: as §2

[13] = tested on: hsp90 and FKBP52; test: TPR co-chaperone and hsp90 binding assay, FKBP52; conditions: CA1 0–10 μM; some Figure 5 data marked * previously published, ref [31]
[14] = tested on: hsp90 and Unc45; test: TPR co-chaperone and hsp90 binding assay, Unc45; conditions: CA1 0–10 μM
How it was run: as §2

[15] = tested on: hsp90 and Cyp40; test: TPR co-chaperone and hsp90 binding assay, Cyp40; conditions: CA1 at 10 μM
How it was run: as §2

[16] = tested on: hsp90 and HOP; test: TPR co-chaperone and hsp90 binding assay, HOP; conditions: CA1 0–10 μM; some Figure 5 data marked * previously published, ref [31]
[17] = tested on: hsp90 and immunophilins; conditions: millimolar concentration; ref [28]; cited from earlier work
[18] = 17-AAG 100 nM and 1 μM, normalized to GAPDH, compared to DMSO

With `C=CCNC1=C2C[C@@H](C)C[C@H](OC)[C@H](O)[C@@H](C)/C=C(\C)[C@H](OC(N)=O)[C@@H](OC)/C=C\C=C(/C)C(=O)NC(=CC1=O)C2=O` [17-AAG] the “luciferase activity over time” value [1] was “reduce the luciferase activity over time”, the “GR protein level” value [2] was “no change” and the “heat shock response triggered” value [3] was “triggering the heat shock response”. The “HSF1 protein level, fold increase” value [4] was ~4 fold, the IC50 [5] was ~100 nM and the “FKBP52 protein level, fold increase” value [6, 18] was ~ 4 fold. For the same molecule, the “inhibition of TOM70 binding to hsp90” value ([7]; 17-AAG at 5 μM) was “only partially inhibits”, the “hsp70 protein level, fold increase” value ([8]; 17-AAG 100 nM and 1 μM) was ~ 2.5 fold and the “FKBP51 protein level, fold increase” value [9, 18] was ~ 2 fold. The “inhibition of FKBP51 binding to hsp90” value ([10]; 17-AAG at 5 μM) was “only partially inhibits” and the “hsp90 protein level, fold increase” value [11] was ~3 fold.

With `CO[C@H]1[C@H](OC(=O)c2ccc(C)[nH]2)[C@H](O)[C@@H](Oc2ccc3c(O)c(NC(=O)c4c[nH]c(C(=O)Nc5c(O)c6ccc(O[C@H]7OC(C)(C)[C@@H](OC)[C@H](OC(=O)c8ccc(C)[nH]8)[C@@H]7O)c(C)c6oc5=O)c4C)c(=O)oc3c2C)OC1(C)C` [CA1, coumermycin A1] the “inhibition of CHIP binding to hsp90” value [12] was “inhibiting”, the “luciferase activity over time” value [1] was “reduce the luciferase activity over time” and the “effect on binding between hsp90 and FKBP52” value [13] was “no impact”. The “heat shock response triggered” value [3] was “the HSR was not triggered”, the “effect on binding between hsp90 and Unc45” value [14] was “no impact” and the “FKBP52 protein level” value ([6]; CA1 at high concentrations, relative to control) was “slightly decreases”. The “inhibition of TOM70 binding to hsp90” value ([7]; CA1 at 10 μM) was “inhibiting”, the “hsp70 protein level” value ([8]; 5 μM and 50 μM) was “maintenance of hsp70 protein levels” and the “inhibition of Cyp40 binding to hsp90” value [15] was “inhibiting”. The “FKBP51 protein level” value ([9]; CA1 5 μM and 50 μM) was “little change”, the “effect on binding between hsp90 and HOP” value [16] was “no impact” and the “effect on binding between hsp90 and FKBP51” value ([10]; CA1 0–10 μM) was “no impact”.

For `CO[C@@H]1[C@@H](OC(N)=O)[C@@H](O)[C@H](Oc2ccc3c(O)c(NC(=O)c4ccc(O)c(CC=C(C)C)c4)c(=O)oc3c2C)OC1(C)C` [novabiocin], the “disruption of immunophilins from binding to hsp90” value [17] is listed as “disrupts immunophilins from binding to hsp90”.
